The values that follow come from ChEMBL document CHEMBL1125311, “Inhibition of human leukocyte elastase. 4. Selection of a substituted cephalosporin (L-658,758) as a topical aerosol” (J Med Chem, 1992).

In data set [1] the test system is Cricetinae gen. sp. The data set can be described thus: Compound was evaluated in vivo for inhibition of HLE-induced hemorrhage in hamster lung at 100 microg, 30 min after administration. It counts as functional, Cricetulus griseus. The method in brief: (§1)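 Hamster, intratracheal dosing of compound (per animal) 30 min before IT instillation of 50 μg HLE (50 units in Experimental); hemorrhage read 3 h later: lungs lavaged with saline, hemoglobin in lavage measured at 414 nm. Percent inhibition from drug-treated vs vehicle-treated hemorrhage; three animals per dose and time. Titration at 100, 30, 10, 3 μg/animal gives ED50.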

Data set [2] concerns Cricetinae gen. sp. The data set can be described thus: Compound was evaluated in vivo for inhibition of HLE-induced hemorrhage in hamster lung at 100 microg, 90 min after administration. It counts as functional, Cricetulus griseus.
The target in data set [3] is T1, Neutrophil elastase (Homo sapiens) (UniProt P08246).
T1 sequence (whole entry): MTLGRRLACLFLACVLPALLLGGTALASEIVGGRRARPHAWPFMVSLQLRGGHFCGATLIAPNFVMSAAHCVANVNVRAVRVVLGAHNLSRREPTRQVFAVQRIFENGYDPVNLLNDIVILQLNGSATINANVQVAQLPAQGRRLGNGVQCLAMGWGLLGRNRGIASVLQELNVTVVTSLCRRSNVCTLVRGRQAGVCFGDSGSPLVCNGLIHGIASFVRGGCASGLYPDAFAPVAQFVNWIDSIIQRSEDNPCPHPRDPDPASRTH

The test system of data set [4] is Cricetinae gen. sp. The data set can be described thus: Compound was evaluated in vivo for inhibition of HLE-induced hemorrhage in hamster lung at 100 microg 30 min after administration. It counts as functional, Cricetulus griseus. Summed up:
as §1

Data set [5] has as its system Cricetinae gen. sp. The data set can be described thus: Compound was evaluated in vivo for inhibition of HLE-induced hemorrhage in hamster lung at 30 microg 30 min after administration. The class given is functional, Cricetulus griseus. The method in brief:
as §1

In data set [6] the test system is Cricetinae gen. sp. As to the kind of experiment: Compound was evaluated in vivo for inhibition of HLE-induced hemorrhage in hamster lung at 400 microg, 5 min after administration. The class given is functional, Cricetulus griseus.
The subject of data set [7] is Cricetinae gen. sp. As to the kind of experiment: Compound was evaluated in vivo for inhibition of HLE-induced hemorrhage in hamster lung at 100 microg 90 min after administration. It counts as functional, Cricetulus griseus.
Data set [8] is described as follows: Half-life value of the compound. It counts as ADME. Summed up:
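Chemical stability: compound dissolved at 1 mg/mL in 0.5 M MOPS, pH 8.0, held at 25 °C in capped vial; aliquots quenched in 2% aqueous TFA and analysed by reverse-phase HPLC over one to two half-lives. Peak areas fit to first-order decay F(t)=A/2^(t/t1/2) to give t1/2.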

The test system of data set [9] is Cricetinae gen. sp. As to the kind of experiment: Inhibitory activity against Human Leukocyte Elastase by Lung Hemorrhage assay (at 200 ug/animal). The class given is functional, Cricetulus griseus. Summed up: (§2)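 Hamster duration protocol: 200 μg/animal given intratracheally 60, 120, 180 or 240 min before IT HLE instillation; hemorrhage scored after 3 h as hemoglobin (414 nm) in saline lung lavage, relative to vehicle-treated animals; three animals per point. T50 taken as time at which 50% inhibition is still obtained.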

Data set [10] relates to Cricetinae gen. sp. The data set can be described thus: Inhibitory activity against Human Leukocyte Elastase by Lung Hemorrhage assay ( at 30 min). The class given is functional, Cricetulus griseus. Summed up: as §1
Data set [11] relates to Cricetinae gen. sp. The data set can be described thus: Inhibitory activity against Human Leukocyte Elastase by Lung Hemorrhage assay (Effective dose at 15 microg). The class given is functional, Cricetulus griseus.
Data set [12] concerns Cricetinae gen. sp. As to the kind of experiment: Compound was evaluated in vivo for inhibition of HLE-induced hemorrhage in hamster lung at 200 microg 1 hr after administration prior to HLE. The class given is functional, Cricetulus griseus. Summed up:
as §2

For data set [13], the system named is Cricetinae gen. sp. The data set can be described thus: Compound was evaluated in vivo for inhibition of HLE-induced hemorrhage in hamster lung at 200 microg 2 hr after administration prior to HLE. The class given is functional, Cricetulus griseus. The method in brief: as §2
In data set [14] the test system is Cricetinae gen. sp. As to the kind of experiment: Compound was evaluated in vivo for inhibition of HLE-induced hemorrhage in hamster lung at 200 microg 3h after administration prior to HLE. It counts as functional, Cricetulus griseus. Summed up:
as §2

Data set [15] relates to Cricetinae gen. sp. As to the kind of experiment: Compound was evaluated in vivo for inhibition of HLE-induced hemorrhage in hamster lung at 200 microg 4 hr after administration prior to HLE. The class given is functional, Cricetulus griseus. Summed up: as §2
The test system of data set [16] is Cricetinae gen. sp. The data set can be described thus: Compound was evaluated in vivo for inhibition of HLE-induced hemorrhage in hamster lung at 30 ug 30 min after administration prior to HLE. The class given is functional, Cricetulus griseus. The method in brief: as §1
Data set [17] relates to Cricetinae gen. sp. As to the kind of experiment: Compound was evaluated in vivo for inhibition of HLE-induced hemorrhage in hamster lung at 100 microg 30 min after administration prior to HLE. The class given is functional, Cricetulus griseus. Summed up: as §1
In data set [18] the test system is Cricetinae gen. sp. As to the kind of experiment: Compound was evaluated in vivo for inhibition of HLE-induced hemorrhage in hamster lung at 10 ug 30 min after administration prior to HLE. It counts as functional, Cricetulus griseus. Summed up:
as §1

In data set [19] the test system is Cricetinae gen. sp. The data set can be described thus: Inhibitory activity against Human Leukocyte Elastase by Lung Hemorrhage assay. It counts as functional, Cricetulus griseus.
For the next data set, the species on record is Rattus norvegicus. As to the kind of experiment: Inhibitory activity against Human Leukocyte Elastase by Lung Hemorrhage assay (at 250 ug/animal).
Data set [20] relates to Cricetinae gen. sp. As to the kind of experiment: Compound was evaluated in vivo for inhibition of HLE-induced hemorrhage in hamster lung at 10 microg 30 min after administration. The class given is functional, Cricetulus griseus. Summed up:
as §1

In data set [21] the test system is Cricetinae gen. sp. As to the kind of experiment: Compound was evaluated in vivo for inhibition of HLE-induced hemorrhage in hamster lung at 200 microg after 180 min of administration. The class given is functional, Cricetulus griseus. The method in brief: as §2
Data set [22] deals with Cricetinae gen. sp. As to the kind of experiment: Compound was evaluated in vivo for inhibition of HLE-induced hemorrhage in hamster lung at 200 microg, 2 hr after administration prior to HLE. The class given is functional, Cricetulus griseus. The method in brief:
as §2

For data set [23], the system named is Cricetinae gen. sp. As to the kind of experiment: Compound was evaluated in vivo for inhibition of HLE-induced hemorrhage in hamster lung at 200 microg, 3h after administration prior to HLE. It counts as functional, Cricetulus griseus. The method in brief:
as §2

In data set [24] the test system is Cricetinae gen. sp. As to the kind of experiment: Compound was evaluated in vivo for inhibition of HLE-induced hemorrhage in hamster lung at 200 microg, 1 hr after administration prior to HLE. The class given is functional, Cricetulus griseus. Summed up: as §2
The subject of data set [25] is Cricetinae gen. sp. The data set can be described thus: Compound was evaluated in vivo for inhibition of HLE-induced hemorrhage in hamster lung at 10 microg, 30 min after administration prior to HLE. It counts as functional, Cricetulus griseus. The method in brief: as §1
Data set [26] has as its system Cricetinae gen. sp. The data set can be described thus: Compound was evaluated in vivo for inhibition of HLE-induced hemorrhage in hamster lung at 200 microg, 4 hr after administration prior to HLE. The class given is functional, Cricetulus griseus. Summed up:
as §2

In data set [27] the test system is Cricetinae gen. sp. As to the kind of experiment: Compound was evaluated in vivo for inhibition of HLE-induced hemorrhage in hamster lung at 3 microg, 30 min after administration prior to HLE. It counts as functional, Cricetulus griseus. The method in brief: as §1
Data set [28] has as its system Cricetinae gen. sp. The data set can be described thus: Compound was evaluated in vivo for inhibition of HLE-induced hemorrhage in hamster lung at 100 microg, 30 min after administration prior to HLE. It counts as functional, Cricetulus griseus. The method in brief:
as §1

Data set [29] has as its system Cricetinae gen. sp. The data set can be described thus: Compound was evaluated in vivo for inhibition of HLE-induced hemorrhage in hamster lung at 30 microg, 30 min after administration prior to HLE.
For data set [30], the system named is Cricetinae gen. sp. The data set can be described thus: Compound was evaluated in vivo for inhibition of HLE-induced hemorrhage in hamster lung at 30microg, 30 min after administration prior to HLE. It counts as functional, Cricetulus griseus. The method in brief:
as §1

Data set [31] has as its system Cricetinae gen. sp. As to the kind of experiment: Compound was evaluated in vivo for lung hemorrhage inhibitory activity at 200 microg, 1 hr after administration prior to HLE. The class given is functional, Cricetulus griseus. The method in brief: as §2
For data set [32], the system named is Cricetinae gen. sp. As to the kind of experiment: Compound was evaluated in vivo for inhibition of HLE-induced hemorrhage in hamster lung at 10microg, 30 min after administration prior to HLE. The class given is functional, Cricetulus griseus. Summed up:
as §1

Data set [33] has as its system Cricetinae gen. sp. As to the kind of experiment: Compound was evaluated in vivo for inhibition of HLE-induced hemorrhage in hamster lung at 100 microg 5 min after administration. It counts as functional, Cricetulus griseus.

With `CO[C@H]1C(=O)N2C(C(=O)OC(C)(C)C)=C(COC(=O)N[C@@H](Cc3ccccc3)C(=O)O)CS(=O)(=O)[C@H]12`, the figures for the Inhibition in the data set on Cricetinae gen. sp. [1] and in the data set with Cricetinae gen. sp. [2] were 87% and 10%, respectively. Moreover, the k obs / 1 in [3] was 63900 M⁻¹ s⁻¹.

`CO[C@H]1C(=O)N2C(C(=O)OC(C)(C)C)=C(CSc3nnnn3CC(=O)O)CS(=O)(=O)[C@H]12`: the Inhibition (in general, the percentage by which the read-out fell short of the control) in the data set on Cricetinae gen. sp. [4] worked out at 89%; in the data set with Cricetinae gen. sp. [5], 77%. In data set [3], this molecule showed a k obs / 1 of 3700 M⁻¹ s⁻¹.

In turn, `CO[C@H]1C(=O)N2C(C(=O)OC(C)(C)C)=C(COC(=O)CCC(=O)O)CS(=O)(=O)[C@H]12` returned an Inhibition in the data set with Cricetinae gen. sp. [6] of 98%.

Turning to `CO[C@H]1C(=O)N2C(C(=O)OC(C)(C)C)=C(CSc3nc(=O)c(=O)[nH]n3C)CS(=O)(=O)[C@H]12`, the Inhibition with Cricetinae gen. sp. [4] worked out at 90%; in the data set on Cricetinae gen. sp. [7], 18%. For the same molecule, in data set [3], the k obs / 1 came to 8600 M⁻¹ s⁻¹.

On to `CO[C@H]1C(=O)N2C(C(=O)N(C)CC(=O)O)=C(CSc3nc(=O)c(=O)[nH]n3C)CS(=O)(=O)[C@H]12`, for which, in data set [8], the half-life (as a rule, the time in which the quantity being followed falls by half) was 22 h. In addition, the T50 in the data set with Cricetinae gen. sp. [9] is recorded as 180 min. Also, the ED50 came out at 10 µg with Cricetinae gen. sp. [10] and 400 µg with Cricetinae gen. sp. [11]. In addition, the Inhibition in the data set with Cricetinae gen. sp. [12] is on record as 94%; in the data set on Cricetinae gen. sp. [13] it was 90%; in the data set on Cricetinae gen. sp. [14], 64%; in the data set on Cricetinae gen. sp. [15], 37%; in the data set on Cricetinae gen. sp. [16], 94%; in the data set with Cricetinae gen. sp. [17], 98%. Further, the figures for the Inhibition in the data set with Cricetinae gen. sp. [18], in the data set with Cricetinae gen. sp. [19] and in the data set filed under Rattus norvegicus were 56%, 86% and 82%, respectively. Also, the k obs / 1 in [3] is 6200 M⁻¹ s⁻¹.

In turn, `CO[C@H]1C(=O)N2C(C(=O)N(C)CC(=O)O)=C(COC(C)=O)CS(=O)(=O)[C@H]12` had a half-life in [8] of 13 h. Also, the values for the Inhibition in the data set with Cricetinae gen. sp. [20], in the data set with Cricetinae gen. sp. [4] and with Cricetinae gen. sp. [21] were 67%, 90% and 54%, respectively. The same molecule displayed a k obs / 1 in data set [3] of 300 M⁻¹ s⁻¹.

Consider `CO[C@H]1C(=O)N2C(C(=O)N(C)[C@@H](C)C(=O)O)=C(COC(C)=O)CS(=O)(=O)[C@H]12`, for which the Inhibition in the data set with Cricetinae gen. sp. [22] amounted to 81%; with Cricetinae gen. sp. [23], 47%; in the data set on Cricetinae gen. sp. [24] it was 94%; with Cricetinae gen. sp. [25] it was 78%; in the data set with Cricetinae gen. sp. [26], 21%; in the data set with Cricetinae gen. sp. [27], 50%. Further, the Inhibition with Cricetinae gen. sp. [28] came to 96%; in the data set with Cricetinae gen. sp. [29], 89%. The molecule further showed a k obs / 1 in data set [3] of 500 M⁻¹ s⁻¹.

Take `CO[C@H]1C(=O)N2C(C(=O)N3CC(O)CC3C(=O)O)=C(COC(C)=O)CS(=O)(=O)[C@H]12` (stereo partly drawn): the Inhibition with Cricetinae gen. sp. [22] turned out to be 81%; in the data set with Cricetinae gen. sp. [23], 4%; in the data set with Cricetinae gen. sp. [26], 17%; with Cricetinae gen. sp. [30], 95%; in the data set with Cricetinae gen. sp. [31], 86%; in the data set on Cricetinae gen. sp. [28] it was 98%. This molecule also returned an Inhibition in the data set on Cricetinae gen. sp. [32] of 78%. For the same molecule, the k obs / 1 in [3] is 900 M⁻¹ s⁻¹.

In [8], `CO[C@H]1C(=O)N2C(C(=O)OCc3ccc(C(=O)O)cc3)=C(COC(C)=O)CS(=O)(=O)[C@H]12` showed a half-life of 5 h. The same molecule had an Inhibition in the data set on Cricetinae gen. sp. [33] of 98%.
